HCV core dimer: blocks dimerization of HCV core protein; TR-FRET GST/Flag-core106 dimerization, 1536-well; inhibition, % at 5 µM; 300,000 compounds, 0.33% hits;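 active = inhibition above the mean of all tested compounds plus 3 SD, set per screening campaign, cut at about 45% in these data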
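Test system: GST/Flag-tagged HCV core106 proteins; Medium: KF-containing HEPES buffer, pH 7.45, DTT, CHAPS, BSA; Times: compound-protein-antibody incubation 4 h at 22.5 °C; Detection: TR-FRET 671 and 617 nm emission; Benchmarks: wells lacking GST-core106 and wells with excess unlabelled core106.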
NadD block: blocks S. aureus nicotinate mononucleotide adenylyltransferase | purified NadD enzyme, colorimetric absorbance read-out | inhibition, % at 20 µM | 360,000 compounds, 0.78% hits; in the data active = inhibition above about 26%
ABHD5 PLIN5 PPI: ABHD5-PLIN5 protein interaction inhibition; Q00G26+Q8WTS1; Split G. princeps luciferase complementation, luminescence, 4 h; inhibition, % at 4 µM; 360,000 compounds, 0.78% hits;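 active = inhibition above the mean inhibition across every tested compound plus 3 SD, cut at about 22% in these data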
Target sequence (Q00G26 whole entry, looked up): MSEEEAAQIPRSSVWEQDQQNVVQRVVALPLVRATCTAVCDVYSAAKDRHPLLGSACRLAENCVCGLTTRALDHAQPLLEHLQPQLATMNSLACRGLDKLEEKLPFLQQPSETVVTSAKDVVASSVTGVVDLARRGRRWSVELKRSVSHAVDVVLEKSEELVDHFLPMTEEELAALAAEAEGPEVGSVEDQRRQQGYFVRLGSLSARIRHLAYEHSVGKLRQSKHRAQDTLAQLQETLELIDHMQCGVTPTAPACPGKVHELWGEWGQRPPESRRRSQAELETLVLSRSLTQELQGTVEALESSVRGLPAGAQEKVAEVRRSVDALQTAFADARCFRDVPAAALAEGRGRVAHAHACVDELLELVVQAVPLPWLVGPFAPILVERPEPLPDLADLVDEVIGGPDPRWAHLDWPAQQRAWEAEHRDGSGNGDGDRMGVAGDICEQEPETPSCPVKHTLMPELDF
Target sequence (Q8WTS1 whole entry, looked up): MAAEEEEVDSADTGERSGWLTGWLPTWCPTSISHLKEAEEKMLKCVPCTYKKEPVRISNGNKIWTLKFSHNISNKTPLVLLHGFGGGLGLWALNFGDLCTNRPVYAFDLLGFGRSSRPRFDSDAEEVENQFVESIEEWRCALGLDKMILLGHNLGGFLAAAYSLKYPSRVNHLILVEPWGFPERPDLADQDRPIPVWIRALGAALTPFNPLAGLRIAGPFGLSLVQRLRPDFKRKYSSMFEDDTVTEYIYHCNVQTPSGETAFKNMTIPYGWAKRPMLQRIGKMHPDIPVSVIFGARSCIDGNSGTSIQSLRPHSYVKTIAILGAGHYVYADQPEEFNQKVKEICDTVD
rCAG RNA binder: molecules binding r(CAG) RNA repeats; inhibition, % at 3 µM; 370,000 compounds, 1.3% hits; r(CAG) RNA repeat, TO-PRO-1 dye displacement fluorescence;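 active = inhibition above the plate cutoff, the mean of all test compounds on that plate plus 3 SD, cut at about 35% in these data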;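 note: higher means more dye released from RNA so lower well fluorescence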
rCAG bind conf: r(CAG) RNA repeat binding, confirmation | shares compounds with rCAG RNA binder | TO-PRO-1 dye displacement fluorescence | inhibition, % at 3 µM | 4,300 compounds, 70% hits | AID 652065;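 active = inhibition above a per-plate cutoff, the mean inhibition of sample wells plus 3 SD, cut at about 35% in these data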;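 note: loss of TO-PRO-1 fluorescence as compound displaces dye from 1x1 AA loop RNA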
DNA CAG counter: counter-screen for rCAG RNA binders: DNA CAG dye complex inhibitors; shares compounds with rCAG RNA binder; d(CAG) DNA oligo TO-PRO-1 dye displacement, fluorescence; inhibition, % at 3 µM; 4,300 compounds, 94% hits;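 active = inhibition above its plate's cutoff, the mean test-well inhibition plus 3 SD, cut at about 4.8% in these data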;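 note: hits displace the dye from DNA and so lower well fluorescence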
Large screens that a line does not name were inactive (follow-up assays come after a bar, where shown). This is a sample that favours compounds with a hit; in the whole collection about 2.6% have one here.

COc1cc(/C=N/Nc2ccc([N+](=O)[O-])cc2S(=O)(=O)N2CCOCC2)cc(OC)c1OC	none
Cc1ccc(C2CCC3(CCC(=O)N3CCOC(=O)Nc3ccc(Br)cc3)CC2)cc1 (configuration not stated)	none (no result: HCV core dimer, NadD block, ABHD5 PLIN5 PPI)
CCN1C(=O)/C(=C/c2ccc(OCc3ccc(C(=O)O)cc3)c(Cl)c2)NC1=S	rCAG RNA binder 57.4 | rCAG bind conf 50.6 | DNA CAG counter 15.8
O=C(O)c1ccccc1C(=O)Nc1nc(-c2ccc3ccccc3c2)cs1	rCAG RNA binder 70 | rCAG bind conf 63 | DNA CAG counter 26
CC(C)c1ccc(/C=C2\Oc3c(ccc(O)c3CN3CCN(C)CC3)C2=O)cc1	none
Cc1ccc(S(=O)(=O)Nc2ccc(F)c(F)c2O)cc1	none (no result: HCV core dimer, NadD block)
O=C(CSc1nc2ccccc2nc1N1CCCCC1)N1CCN(S(=O)(=O)c2ccccc2)CC1	none (no result: HCV core dimer, NadD block, ABHD5 PLIN5 PPI)
O=[N+]([O-])c1ccc(NCCCO)c(S(=O)(=O)N2CCOCC2)c1	none
O=C(NC1CCCCC1)c1cc(S(=O)(=O)N2CCN(c3ccccc3)CC2)ccc1Cl	none (no result: HCV core dimer)
Cc1nn(-c2ccccc2)c2sc(-c3nnc(SCC(=O)O)o3)cc12	rCAG RNA binder 46 | rCAG bind conf 56 | DNA CAG counter 15
COc1ccc(/C=N/n2c(-c3cc(C)[nH]n3)n[nH]c2=S)cc1OC	none
COc1ccc(N=C2SC(C(=O)Nc3ccc(C(=O)O)cc3)CC(=O)N2Cc2cccs2)cc1 (configuration not stated)	rCAG RNA binder 61 | rCAG bind conf 60 | DNA CAG counter 20
Cn1cc(/C=C(\C#N)C(=O)Nc2ncc(Cc3cccc(Cl)c3)s2)c2ccccc21	none (no result: NadD block, ABHD5 PLIN5 PPI, rCAG RNA binder)
COc1cc(C(=O)Nc2nnc(S(=O)(=O)N3CCCCCC3)s2)cc(OC)c1OC	rCAG RNA binder 52 | rCAG bind conf 53 | DNA CAG counter 14
COc1ccc(/C=C2\C(=O)ON=C2c2cccc([N+](=O)[O-])c2)cc1	rCAG RNA binder 41 (no result: NadD block, ABHD5 PLIN5 PPI) | rCAG bind conf inactive | DNA CAG counter 6.0
S=c1[nH]nc(-c2cc(-c3ccccc3)n[nH]2)n1N=Cc1cccc(Oc2ccccc2)c1	rCAG RNA binder 65.9 (no result: HCV core dimer, NadD block, ABHD5 PLIN5 PPI) | rCAG bind conf 60.9 | DNA CAG counter 30.7
COC1C=COC2(C)Oc3c(C)c(O)c4c(O)c(c(CN5CCN(C)CC5)c(O)c4c3C2=O)NC(=O)C(C)=CC=CC(C)C(O)C(C)C(O)C(C)C(OC(C)=O)C1C (configuration not stated)	rCAG RNA binder 37 (no result: HCV core dimer) | rCAG bind conf inactive | DNA CAG counter 7.5
O=C(/C=C/c1ccco1)Nc1cccc(C(=O)Nc2ccccc2C(=O)O)c1	rCAG RNA binder 67 | rCAG bind conf 82 | DNA CAG counter 49
O=C(COC(=O)c1c2c(nc3ccccc13)/C(=C\c1cccs1)CCC2)Nc1ccccc1	none
Cc1ccc(-n2nc3ccc(NC(=O)/C=C/c4ccco4)cc3n2)cc1	rCAG RNA binder 38 | rCAG bind conf inactive | DNA CAG counter 11
C#CCOCCOCCOCCNc1nc(N2CCN(C(=O)CCCCCCCCCCNC(=O)[C@H](CCCCN)n3cc(CCO)nn3)CC2)nc(N2CCN(C(=O)CCCCCCCCCCNC(=O)[C@H](CCCCN)n3cc(CCCC(=O)O)nn3)CC2)n1	none
O=C(Nc1ccc2c(c1)OCO2)C1CCN(S(=O)(=O)c2cccs2)CC1	none
CCOC(=O)CC[C@@H]1CC[C@]2(CCCN(Cc3ccc(OC)cc3)C2)O1	none (no result: HCV core dimer, NadD block, ABHD5 PLIN5 PPI)
N=c1c(C(=O)NCc2ccc3c(c2)OCO3)cc2c(=O)n3ccccc3nc2n1Cc1cccnc1	none
O=C(Nc1ccccc1C(=O)O)c1cccc(NC(=O)c2ccccc2Br)c1	rCAG RNA binder 48 | rCAG bind conf inactive | DNA CAG counter 9.5
COc1cccc(C2C(C(=O)Nc3ccccc3)=C(C)N=c3s/c(=C/c4ccc(OCC(=O)O)cc4)c(=O)n32)c1 (configuration not stated)	rCAG RNA binder 72.1 | rCAG bind conf 81.8 | DNA CAG counter 50.2
N#Cc1c(NC(=O)c2ccc(Cn3cc(Br)cn3)o2)sc2c1CCCCC2	none
CN(Cc1ccccc1)C(=O)C1CCN(S(=O)(=O)c2ccc3nc4c(c(C(=O)O)c3c2)CCCC4)CC1	rCAG RNA binder 54 | rCAG bind conf 54 | DNA CAG counter 17
O=C(CCCN1C(=O)/C(=C\c2cccs2)SC1=S)Nc1ccc(C(=O)O)cc1	rCAG RNA binder 39.0 | rCAG bind conf inactive | DNA CAG counter 7.8
Cc1ccc(Cc2c(-c3cccc(Cl)c3)nc3ccc(C)cn23)cc1	none (no result: HCV core dimer)
O=C(Nc1ccc(S(=O)(=O)Nc2cnc3ccccc3n2)cc1)c1ccc([N+](=O)[O-])cc1Cl	rCAG RNA binder 48.7 | rCAG bind conf inactive | DNA CAG counter 6.0
CC1(C(=O)NS(=O)(=O)c2cccc(OC(F)F)c2)CCN1C(=O)c1ccccc1CCc1ccccc1 (configuration not stated)	rCAG RNA binder 60.8 (no result: HCV core dimer) | rCAG bind conf 54.2 | DNA CAG counter 17.0
O=C(c1cc(C(=O)N2CCOCC2)c2nc3ccccc3n2c1)c1cc(Cl)cc(Cl)c1O	rCAG RNA binder 45.5 | rCAG bind conf 44.3 | DNA CAG counter 12.0
O=C(Nc1cc(C(=O)Nc2ccccc2C(=O)O)cc(C(=O)Nc2ccccc2C(=O)O)c1)c1ccccc1	rCAG RNA binder 77 | rCAG bind conf 86 | DNA CAG counter 61
CCOc1ccc2nc(NS(=O)(=O)Cc3ccccc3)sc2c1	rCAG RNA binder 44 | rCAG bind conf inactive | DNA CAG counter 10
O=[N+]([O-])c1ccc(Cl)c(S(=O)(=O)Nc2cccc(-c3ccc(N4CCOCC4)nn3)c2)c1	rCAG RNA binder 38 | rCAG bind conf inactive | DNA CAG counter 9.9
Cc1ccc(NC(=O)CN2C(=O)S/C(=C\c3cc(C)n(-c4ccc(C(=O)O)cc4)c3C)C2=O)cc1	rCAG RNA binder 68 | rCAG bind conf 85 | DNA CAG counter 48
Cc1ccc(S(=O)(=O)N2CCCC2)s1	none
CC(C)CS(=O)(=O)C1=NN2C(=N)/C(=C\c3ccc(OC(=O)c4ccco4)cc3)C(=O)N=C2S1	rCAG RNA binder 81 | rCAG bind conf 87 | DNA CAG counter 66
CCOC(=O)C1=C(C)N=c2sc(=Cc3ccc(OCC(=O)O)cc3)c(=O)n2C1c1ccc(Cl)cc1 (configuration not stated)	rCAG RNA binder 83.2 (no result: HCV core dimer) | rCAG bind conf 58.7 | DNA CAG counter 25.6
CC1CCN(S(=O)(=O)c2nnc(NC(=O)c3ccccc3Br)s2)CC1	rCAG RNA binder 37 | rCAG bind conf inactive | DNA CAG counter 6.5
CCCCCCCCN1C(=O)[C@@H](CC(=O)NCc2ccc(OC)c(OC)c2)C[C@@]2(C(=O)OC)C1=C[C@H](C(C)(C)C)O[C@@H]2C	none (no result: HCV core dimer, NadD block, ABHD5 PLIN5 PPI)
COc1cc(NC(=O)C2CCCN(S(=O)(=O)c3ccc(C)cc3)C2)cc(OC)c1 (configuration not stated)	none (no result: HCV core dimer, NadD block, ABHD5 PLIN5 PPI)
O=C1OC(c2ccccc2)=N/C1=C/c1cccc(OC(=O)c2cccs2)c1	none

Assay outcomes: PubChem, several laboratories
